From ChEMBL document CHEMBL1126013, “Synthesis and evaluation of some water-soluble prodrugs and derivatives of taxol with antitumor activity” (J Med Chem, 1992)

Key:
Mus musculus [1] = test: Number of survivors after 11 days at a dose of 22.4 mg/Kg tested in 6 mice; type: functional
Outline: (§1)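 MX-1 human mammary carcinoma xenograft implanted under the renal capsule of mice. The study was run at the National Cancer Institute following the procedures of NIH Publication No. 84-2635. Average tumor weight was recorded at the start and end of treatment, and survivors were counted after 11 days. Dosed groups were compared with an untreated control group.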

Mus musculus [2] = test: Final average tumor weight was measured in mice induced with human mammary carcinoma at a dose of 4.45 mg/Kg; type: functional
Outline: (§2)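 MX-1 human mammary carcinoma xenograft implanted under the renal capsule in mice. Study run at the National Cancer Institute following NIH Publication No. 84-2635. Tumor weights recorded at the start and at the end. Survivors counted after 11 days. %T/C = (Δ tumor weight treated/Δ tumor weight control) × 100 where the tumor grows, and (Δ tumor weight treated/initial control tumor weight) × 100 where it regresses.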

B16 [3] = test: Percentage change in cell number of B16 melanoma cells treated with 10e-5 M dose; type: functional, Mus musculus
Outline: (§3)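 B16 melanoma cells exposed to 10⁻⁵ or 10⁻⁶ M compound for 8 h, then rinsed three times with fresh medium. Cells then grown in drug-free medium for 48 h and counted. Result given as percent change relative to the cell number at time zero. Controls are the average of three experiments.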

Mus musculus [4] = test: Antitumor activity of taxoland the derivative against mammary carcinoma xenograft in mice; type: functional; outline: as §2
Mus musculus [5] = test: Initial average tumor weight was measured in mice induced with human mammary carcinoma at a dose of 6.67 mg/Kg; type: functional; outline: as §2
B16 [6] = test: Relative effect on B16 melanoma cell proliferation was determined [IC50 (taxol)/IC50 (derivative)]; type: functional, Mus musculus
Mus musculus [7] = test: Tumor growth or regression measured as Percent treated by control at a dose of 10 mg/Kg to mice with MX-1 xenograft; type: functional; outline: as §2
Bos taurus = species: Bos taurus; test: Relative effect on microtubular assembly (Tubulin polymerized by derivative/tubulin polymerized by taxol); type: functional
Outline: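 Bovine brain tubulin, purified from microtubule-associated proteins by phosphocellulose chromatography, used at 10 μM. Turbidity followed at 350 nm. Polymer pelleted at 200000g, 37 °C, 4 min, depolymerized on ice, and protein measured by Bradford.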

Mus musculus [8] = test: Final average tumor weight was measured in mice induced with human mammary carcinoma at a dose of 22.4 mg/Kg; type: functional; outline: as §2
Mus musculus [9] = test: Final average tumor weight was measured in mice induced with human mammary carcinoma at a dose of 10 mg/Kg; type: functional; outline: as §2
Mus musculus [10] = test: Number of survivors after 11 days at a dose of 15 mg/Kg tested in 6 mice; type: functional; outline: as §1
Mus musculus [11] = test: Tumor growth or regression measured as Percent treated by control at a dose of 6.67 mg/Kg to mice with MX-1 xenograft; CR refers to complete remission or when the tumor is no longer detectable; type: functional, organism-based
Outline: (§4)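 Subrenal capsule human mammary carcinoma (MX-1) xenograft in mice, run at the National Cancer Institute by NIH Publication No. 84-2635 procedures. Initial and final average tumor weights recorded, with survivors counted after 11 days. %T/C is (Δ tumor weight treated/Δ tumor weight controls)×100 for growing tumors. For regressing tumors it is (Δ tumor weight treated/initial control tumor weight)×100.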

Mus musculus [12] = test: Final average tumor weight was measured in mice induced with human mammary carcinoma at a dose of 15 mg/Kg; type: functional; outline: as §2
Mus musculus [13] = test: Initial average tumor weight was measured in mice induced with human mammary carcinoma at a dose of 15 mg/Kg; type: functional; outline: as §2
Mus musculus [14] = test: Initial average tumor weight was measured in mice induced with human mammary carcinoma at a dose of 4.45 mg/Kg; type: functional; outline: as §2
Mus musculus [15] = test: Final average tumor weight was measured in mice induced with human mammary carcinoma at a dose of 6.67 mg/Kg; type: functional; outline: as §2
B16 [16] = test: Percentage change in cell number of B16 melanoma cells treated with 10e-6 M dose; type: functional, Mus musculus; outline: as §3
Mus musculus [17] = test: Tumor growth or regression measured as Percent treated by control at a dose of 4.45 mg/Kg to mice with MX-1 xenograft; CR refers to complete remission or when the tumor is no longer detectable; type: functional, organism-based; outline: as §4
B16 [18] = test: Concentration required to inhibit the proliferation of B16 melanoma cells was determined; type: functional, cell-based; settings: Mus musculus
Mus musculus [19] = test: Number of survivors after 11 days at a dose of 6.67 mg/Kg tested in 5 mice; type: functional; outline: as §1
Mus musculus [20] = test: Number of survivors after 11 days at a dose of 10 mg/Kg tested in 6 mice; type: functional; outline: as §1
Mus musculus [21] = test: Tumor growth or regression measured as Percent treated by control at a dose of 15 mg/Kg to mice with MX-1 xenograft; CR refers to complete remission or when the tumor is no longer detectable; type: functional, organism-based; outline: as §2
Mus musculus [22] = test: Initial average tumor weight was measured in mice induced with human mammary carcinoma at a dose of 10 mg/Kg; type: functional; outline: as §2
Mus musculus [23] = test: Tumor growth or regression measured as Percent treated by control at a dose of 22.4 mg/Kg to mice with MX-1 xenograft; Tox refers to toxicity or when < 65% of the animals survive the test; type: functional, organism-based; outline: as §2
Mus musculus [24] = test: Number of survivors after 11 days at a dose of 4.45 mg/Kg tested in 5 mice; type: functional; outline: as §1
Mus musculus [25] = test: Initial average tumor weight was measured in mice induced with human mammary carcinoma at a dose of 22.4 mg/Kg; type: functional; outline: as §2

CC(=O)O[C@H]1C(=O)[C@@]2(C)[C@H]([C@H](OC(=O)c3ccccc3)[C@]3(O)C[C@H](OC(=O)[C@H](O)[C@@H](NC(=O)c4ccccc4)c4ccccc4)C(C)=C1C3(C)C)[C@]1(OC(C)=O)CO[C@@H]1C[C@@H]2O [PACLITAXEL]
No. of survivors (Mus musculus [1]): 3
Final average tumor weight (Mus musculus [2]): 0 mg
Change in cell number (B16 [3]): 75%
Relative antitumor activity (Mus musculus [4]): 1
Initial average tumor weight (Mus musculus [5]): 0.74 mg
Relative effect (B16 [6]): 1
T/C (Mus musculus [7]): -84%
Relative effect (Bos taurus): 1
Final average tumor weight (Mus musculus [8]): 0 mg
Final average tumor weight (Mus musculus [9]): 0.09 mg
No. of survivors (Mus musculus [10]): 6
T/C (Mus musculus [11]): Complete remission
Final average tumor weight (Mus musculus [12]): 0 mg
Initial average tumor weight (Mus musculus [13]): 0.81 mg
Initial average tumor weight (Mus musculus [14]): 0.79 mg
Final average tumor weight (Mus musculus [15]): 0 mg
Change in cell number (B16 [16]): 252%
T/C (Mus musculus [17]): Complete remission
IC50 (B16 [18]): 19 nM
No. of survivors (Mus musculus [19]): 5
No. of survivors (Mus musculus [20]): 6
T/C (Mus musculus [21]): Complete remission
Initial average tumor weight (Mus musculus [22]): 0.58 mg
T/C (Mus musculus [23]): Toxic
No. of survivors (Mus musculus [24]): 5
Initial average tumor weight (Mus musculus [25]): 0.6 mg
